The source of these data is ChEMBL document CHEMBL3997772, “Tyrosyl-DNA Phosphodiesterase 1 Inhibitors: Usnic Acid Enamines Enhance the Cytotoxic Effect of Camptothecin” (J Nat Prod, 2016).

The nature of data set [1]: Cytotoxicity against human A549 cells assessed as reduction in viable cells after 72 hrs by MTT assay. The class given is cell-based. An outline of the steps: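 A-549 cells treated with compounds; after 72 h, viable cells measured by MTT colorimetric test. CC50 = concentration reducing cell number by 50% versus untreated controls.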
A general note: Tetrazolium assays rely on reduction of a dye to a coloured formazan, in cell work by metabolically active cells.

The target in data set [2] is T1, Tyrosyl-DNA phosphodiesterase 1 (Homo sapiens, UniProt Q9NUW8). The data set is described as follows: Inhibition of TDP1 in human A549 cells assessed as potentiation of camptothecin-induced cytotoxicity by measuring fold reduction in camptothecin CC50 at 0.5 uM after 72 hrs by MTT assay relative to camptothecin alone. The format is cell-based. In a few lines: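 A-549 cells treated with graded camptothecin plus 0.5 μM enamine; viability by MTT after 72 h. Camptothecin CC50 compared with and without enamine.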
T1 sequence (Q9NUW8 whole entry): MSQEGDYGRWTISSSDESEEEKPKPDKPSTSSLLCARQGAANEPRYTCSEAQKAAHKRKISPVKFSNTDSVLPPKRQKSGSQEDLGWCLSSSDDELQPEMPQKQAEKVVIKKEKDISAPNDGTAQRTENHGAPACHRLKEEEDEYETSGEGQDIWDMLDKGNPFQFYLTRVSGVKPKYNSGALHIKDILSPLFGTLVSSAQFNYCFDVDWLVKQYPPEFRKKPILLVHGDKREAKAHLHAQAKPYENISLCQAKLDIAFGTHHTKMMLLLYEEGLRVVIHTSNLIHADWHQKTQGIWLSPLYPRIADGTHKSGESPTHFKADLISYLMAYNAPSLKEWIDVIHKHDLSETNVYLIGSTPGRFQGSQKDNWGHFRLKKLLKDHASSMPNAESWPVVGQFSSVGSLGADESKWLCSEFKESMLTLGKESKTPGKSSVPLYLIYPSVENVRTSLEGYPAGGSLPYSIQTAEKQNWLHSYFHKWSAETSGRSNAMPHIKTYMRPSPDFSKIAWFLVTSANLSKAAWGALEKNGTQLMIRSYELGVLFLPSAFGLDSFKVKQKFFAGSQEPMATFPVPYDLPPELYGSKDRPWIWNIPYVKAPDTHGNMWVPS

In data set [3] the target is T1, Tyrosyl-DNA phosphodiesterase 1. The data set is described as follows: Inhibition of recombinant TDP1 (unknown origin) using 5'-(5,6 FAM-aac gtc agg gtc ttc c-BHQ1)-3' as substrate measured at 1 min interval by fluorimetric method. An outline of the steps:
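Recombinant TDP1 1.3 nM with 50 nM FAM/BHQ1 biosensor in 50 mM Tris-HCl pH 8.0, 50 mM NaCl, 7 mM β-mercaptoethanol, 26 °C. Fluorescence read each minute (Ex485/Em520). Slope over 0–7 min linear phase compared with DMSO control; IC50 from 11-point concentration-response curve.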

Data set [4] shares this target. The data set is described as follows: Inhibition of TDP1 in human MCF7 cells assessed as potentiation of camptothecin-induced cytotoxicity by measuring fold reduction in camptothecin CC50 at 0.5 uM after 72 hrs by MTT assay relative to camptothecin alone. The format is cell-based. In a few lines: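 MCF-7 cells (~2000/well), pre-grown 24 h at 37 °C in IMDM, 5% CO2, treated with graded camptothecin plus 0.5 μM enamine for 72 h. Viability by MTT; camptothecin CC50 taken as 50% reduction in cell number vs untreated controls, compared with and without enamine.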

Data set [5] can be described thus: Cytotoxicity against human MCF7 cells over expressing TDP1 assessed as reduction in viable cells after 72 hrs by MTT assay. The class given is cell-based. Particulars: MCF7 cells overexpressing TDP1. In a few lines:
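MCF-7 cells (~2000/well) grown 24 h at 37 °C in IMDM, 5% CO2, then exposed to 0.1–100 μM compound for 72 h. Viable cells by MTT test; CC50 = concentration reducing cell number 50% vs untreated controls; average of three independent experiments.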

Data set [6] deals with T1, Tyrosyl-DNA phosphodiesterase 1. The data set is described as follows: Inhibition of recombinant TDP1 (unknown origin) assessed as reduction in BHQ1 excision from 3'-end of [32P]-labeled oligonucleotide substrate after 20 mins by polyacrilamide gel electrophoresis.

Some results are limits rather than exact numbers.

One may read the CC50 as the concentration at which the toxic effect on the cells reaches its halfway point. Usually IC50 stands for the concentration at which inhibition is half-maximal. Regarding `CC(=O)c1c(O)c(C)c(O)c2c1OC1=CC(=O)/C(=C(/C)NCCCc3cc(C(C)(C)C)c(O)c(C(C)(C)C)c3)C(=O)C12C` (stereo not given), the values for the CC50 at 72 h in data set [1] and in data set [5] were over 100 µM and over 50 µM, respectively. Moreover, the fold change (FC) in data set [2] is 3.5; in data set [4], 10.5. In data set [3], the IC50 amounted to 0.16 µM.
For `CC(=O)c1c(O)c(C)c(O)c2c1OC1=CC(=O)/C(=C(/C)Nc3cccc(Br)c3)C(=O)C12C` (stereo not given) the same measures were over 100 µM, 18.1 µM, 1.2, 12.5 and 0.75 µM.
On to `CC(=O)c1c(O)c(C)c(O)c2c1OC1=CC(=O)/C(=C(/C)NCCCN3CCOCC3)C(=O)C12C` (stereo not given), for which the 50% inhibitory concentration (IC50) in data set [3] was over 100 µM. Further, the CC50 at 72 h in data set [5] stood at 24 µM.
For the molecule `CC(=O)c1c(O)c(C)c(O)c2c1OC1=CC(=O)/C(=C(/C)Nc3ccc(F)cc3)C(=O)[C@]12C`, the concentration for half-maximal inhibition (IC50) in data set [3] was found to be 0.94 µM. In addition, in data set [4], the fold change (FC) worked out at 1.6. In data set [5], the 50% cytotoxic concentration (CC50) at 72 h was over 50 µM.
For `CC(=O)c1c(O)c(C)c(O)c2c1OC1=CC(=O)/C(=C(/C)Nc3ccccc3)C(=O)[C@@]12C` the same measures were 1.53 µM, 1.2 and over 50 µM.
With `CC(=O)c1c(O)c(C)c(O)c2c1OC1=CC(=O)/C(=C(/C)Nc3cccc(F)c3)C(=O)C12C` (stereo not given), the results for the 50% cytotoxic concentration (CC50) at 72 h in data set [1] and in data set [5] were over 100 µM and 35 µM, respectively. Besides, the fold change (FC) in data set [2] stood at 1.6; in data set [4], 12.8. In addition, the IC50 in data set [3] came out at 1.39 µM.
Turning to `CC(=O)C1=C(O)C=C2Oc3c(C(C)=O)c(O)c(C)c(O)c3[C@@]2(C)C1=O` [(+)-USNIC ACID], the IC50 in data set [3] is over 100 µM. Besides, the cytotoxic concentration (CC50) at 72 h in data set [5] is 52.3 µM.
Consider `CC(=O)C1=C(O)C=C2Oc3c(C(C)=O)c(O)c(C)c(O)c3[C@]2(C)C1=O` [(-)-USNIC ACID], for which the IC50 in data set [3] is over 100 µM.
Take `CC(=O)c1c(O)c(C)c(O)c2c1OC1=CC(=O)/C(=C(/C)Nc3ccccc3)C(=O)[C@]12C`: the concentration for half-maximal inhibition (IC50) in data set [3] was found to be 1.92 µM. Also, the fold change (FC) in data set [4] was 1. For the same molecule, in data set [5], the cytotoxic concentration (CC50) at 72 h turned out to be 39 µM.
Consider `CC(=O)c1c(O)c(C)c(O)c2c1OC1=CC(=O)/C(=C(/C)NCCN(C)C)C(=O)C12C` (stereo not given), for which the IC50 in data set [3] was over 100 µM. Besides, the CC50 at 72 h in data set [5] turned out to be 33 µM.
Consider `CC(=O)c1c(O)c(C)c(O)c2c1OC1=CC(=O)/C(=C(/C)Nc3ccc(F)cc3)C(=O)[C@@]12C`, for which the 50% inhibitory concentration (IC50) in data set [3] turned out to be 1.54 µM. Besides, the fold change (FC) in data set [4] was determined as 2.1. The CC50 at 72 h in data set [5] came out at 22.2 µM.
The corresponding values for `CC(=O)c1c(O)c(C)c(O)c2c1OC1=CC(=O)/C(=C(/C)Nc3ccc(Cl)cc3)C(=O)[C@@]12C` are 1.81 µM, 0.51 and over 50 µM.
For `CC(=O)c1c(O)c(C)c(O)c2c1OC1=CC(=O)/C(=C(/C)NCCc3cc(C(C)(C)C)c(O)c(C(C)(C)C)c3)C(=O)C12C` (stereo not given) the same measures were 0.19 µM, 1.7 and over 50 µM.
With `CC(=O)c1c(O)c(C)c(O)c2c1OC1=CC(=O)/C(=C(/C)Nc3ccc(Br)cc3)C(=O)[C@]12C`, the IC50 in data set [3] amounted to 0.57 µM. In addition, the fold change (FC) in data set [4] came out at 0.92. Besides, in data set [5], the CC50 at 72 h was 10.6 µM.
The corresponding values for `CC(=O)c1c(O)c(C)c(O)c2c1OC1=CC(=O)/C(=C(/C)Nc3ccc(Cl)cc3)C(=O)[C@]12C` are 1.62 µM, 0.35 and 16 µM.
`CC(=O)c1c(O)c(C)c(O)c2c1OC1=CC(=O)/C(=C(/C)NCCc3ccc(O)cc3)C(=O)[C@@]12C`: the values for the cytotoxic concentration (CC50) at 72 h in data set [1] and in data set [5] were 70 µM and 21.5 µM, respectively. For the same molecule, the results for the fold change (FC) in data set [2] and in data set [4] were 1.3 and 12.8, respectively. Further, the IC50 in data set [3] was 0.79 µM.
As for `CC(=O)c1c(O)c(C)c(O)c2c1OC1=CC(=O)/C(=C(/C)Nc3ccc(Br)cc3)C(=O)[C@@]12C`, the IC50 in data set [3] came out at 0.26 µM; in data set [6] it was 4.6 µM. In addition, the fold change (FC) in data set [4] was determined as 1.5. Further, the CC50 at 72 h in data set [5] came out at 39.3 µM.
